B1: tRNA (parent)
chain: GUUCCGUUGGCGUAAUGGUAACGCGUCUCCCUCCUAAGGAGAAGACUGCGGGUUCGAGUCCCGUACGGAACG

Fewer inactive variants are shown than the library holds.

Variants of B1 are the subject of the data set. In words: yeast fitness relative to wild type (ratio to wild type); higher = fitter; tRNA-Arg(CCU), competitive growth, 37 C, YPD. The procedure, abridged:
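A pool of Saccharomyces cerevisiae strains, each with a tRNA-Arg(CCU) gene variant at the native genomic locus, was competed in YPD at 37°C for 24 hours across six parallel replicates. The variants had been chemically synthesised at a 3% per-site mutation rate over 69 sites, and gene amplicons before and after competition were read by 100-nucleotide paired-end sequencing. Darwinian fitness relative to wild type rested on changes in genotype frequencies. Genotypes required ≥ 100 starting reads, and estimates < 0.5 were set to 0.5.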
Take GUUCCAUUGGCGUAAUAGAAACGCGUCUCCGUCCUAAGGAGAAGACUGCGGGCACGAGUCCCGUACGGAACG: the yeast fitness is at most 0.5.

With GUUCCCUUGGCGUGAUGGUAACGCGUAUCCCUCCUAAGGAGCAGACUGCGGAUUCAAGUCCCCUACGGAACG, the yeast fitness was at most 0.5.

Consider GUUCCGUUGGCGUAAUGGUGACGCGUCUCUCUCCUAAGGAGAAGACUGCGGGUUCGAGUCCCGUACGGAACG, for which the yeast fitness turned out to be 0.871. To GUUCCGGUGGCGUAAUGGUAACGCGUCUCCCUCCUAAGCAGGAGACUGCGGGUUCGAGUCCCGUACGGAACG belongs at most 0.5; to GUUCCGUUGGCGUAAUGGUAACGCGUCUCCCUCUUAAGGAGAAGACAGCGGGUUCGAGUCCCGUACGGAACG, 0.621. To GUUCAGUUGGCGUAAUGGUAACGCGUCUCCCUCCUAAGGAGAAGACUGCAGGCUCGAGUCCAGUACGGUACG belongs at most 0.5; to GUUCCGUUGGCGUAAUGGUAACGCGUCUCCCUCCUAAGGAGAAAACUGCGGGUUCGAGUACCGUACGGAACG, 0.585; to GUUCCGUUGGCGUAAUGGUAACGCGUCUACCUCCUAAGGAGAAGACUGCGGGUUCGAGUCGCGUAUGGUACG, at most 0.5. To GUUCCGUUGGCGUGAUGGUAACGCGUCUCGCUCCUCAGGAGAAGACUGCGGGUUCGAGUCCCGUACGGAACG belongs 0.525; to GUUCCGUUGGCGUAAUGGUAAAGCGUCUCCCUCCUAAGGAGAAGACUCCGGGUUCGAGUCCCGUACGGAACG, 0.851; to GUUCCGGUGGCGUAAUGGUAACGCGUCUCCCUCCUAAGAAGAAGACUGCGGGUUCGAGUCCCGUACGGAACG, 0.874. Turning to GUUCCGUUGGCGUAAUGGUAACGCGUCUCCCUCCUAAGGAGAAGGCUGCGGGUUCGAAUCCCAUACGGAACG, the yeast fitness is 0.727.

Consider GUUCCGUUGGUGUAAUGGUAACGCGUCUCCCUCCUAAGGAGAAGACUGCGGGUUCGCGUCCCGUACGGAACG, for which the yeast fitness is 0.622.

As to GUUCCGUUGGCGUAAUGGUAACGCGUCUCCCUUCUAAAGAGAAGACUGCGGGUUCGAGUGCCGCACGGAACG, the yeast fitness is at most 0.5.

In the case of GUUCCGCUGGCGUAAUGGUAACGCGUCUCCCUCCUAAGGAGAAGACGGCGGGUUCGAGACCCGUAAGGACCG, the yeast fitness is at most 0.5. To GUCCCGUUGGCGUAAUGGUAACGCGUCUCCCUCCUAAGGAGAAGACGGCGGGUUCGAGUCCCGAACGGAACG belongs at most 0.5; to GUUCCGUUGGCGUAUUCGUAACGCGUCUCCCUCCUAAGGAGAAGUCUGGGGGUUCGAGUCCCGUACGGAACG, at most 0.5.

For the variant GUUCCGUUGCCGUAAUGGUAACGCGUCUCCCUCCUAAGGAGAAGACUGCGGGUUCGAGUUCCGUACGGAACG, the yeast fitness was at most 0.5. Take GUUCCGUUGGCGUAAUGGUAACGCGUCUCCCUCUUAAGGAGAAGACUGCGGGUUCGACUCACGUACGGUACG: the yeast fitness was at most 0.5. The figure for GUUCGGUUGGCGUAAUGGUAACGCGUCUCCCUCCUAAGGAGAAGACAGCGGGUUAGAGUCCCGUACGGAACG is 0.637. As to GUUCCGUUGGCGUAAUGGUACCGCGUCUCCCUUCUAAGGAGAAGACUGCGGGUUUGCGUCACGUACGGAACG, the yeast fitness was at most 0.5. Turning to GUUCCGUUGGCGUAAUGGUAACGCGUCUCCCUCCUAAGGAGAAGUCUGCGGGUUCGAGUCCCGUACCGAACG, the yeast fitness came to 0.738.

Take GUUCCGUUGGGGUAAUGGUAACGCGUCACCCUCCUAAGAAGAAGACUACGGGUUCGACUCCCGUACGGAACG: the yeast fitness turned out to be 0.543.

On to GUUCCGUUGGCGUAGUGGUAACGCGUCUCCCUCCUAAGGAGAAGACUGCGGGUUCGAGUCCCGUACGUAACG, for which the yeast fitness is 0.782.

Take GUUCCGUUGGCGUAAUGGUAACGCGUGUCCCUCCUAAGGAGACGAUUGCGGGUUCGAAUCCCGUACGGAACG: the yeast fitness stood at 1.02. To GUUCCGUUGGCGUGAUGGUAACGCGUCUCCCUCCUAAGGAGAAGACUGCGGGUUCGAGUCCCGUGCGGAACG belongs 0.887; to GUUGCGUCGGCGUACUGGUAACGCGUCUCCAUCCUUCGGAGAAGACUGCGGGUUCGAGUACCGUGCGGGACG, at most 0.5. To GUUCCGUUGGCGUAUUGGUGACGCGUCUCCCUCCUAAGGAGAAGUCUGCGGGUUCGAGUCCCGUACGGAACG belongs at most 0.5; to GUUCCGUUGGCAUAGUGGUAACGCGUCUCCCUCCUAAGGAGAAGACUGCGGGUUCGAGUCCCGUGCGGAACG, 0.541. For GUUCCGUUGGCGUAAUGGUAACGCGUCUCCCUCCGAAGGAGAAGACUGCGGGUUCGACUCCCGUACGGAACG, the yeast fitness stood at 0.653.

For GUUCCGUUGGCGUAAUGGUAACGCGUAUCCCUCCUAAGGAGAAGACUGCGGGUUCGAGUCCCGCACGGAACG, the yeast fitness worked out at 0.943. The figure for GUUCCGUUGGCGUAAUGGUAACGAGUCUCCCUCCUAAGGAGAGGACUGCGGAUUCGAAUCCCGUACGGAACG is at most 0.5.

Consider GUUCCGUUGGCGUAAUGGUAACGCGUCCCCCUCCUAAGGAGAAGACUGCGGGUUUGAGUCCCGUAGGGAACG, for which the yeast fitness is at most 0.5. GUUCCGUUGACGUAAUGGUAACGCGUCUCCGUCCUAAGGAGAAAACUGCGGGUUCCAGUCCCGUACGGAACG: the yeast fitness is at most 0.5. To GUUCCGUUGGCCUAAUGGUUACGCGUCUCUCUCCUAAGGAGAAGACUGCGGGUUCGAGUCCCGUGCGGCACG belongs at most 0.5; to GUUCCGUUGGCGUGAUGGUAACGCGUCUCCCUUCUAAAGAGAAGACUGCGGGUUUGAGUCCCGUACGGAACG, at most 0.5; to GUUCCGUUGGCGUAAUGGUAACGCGUCUCCCUACUAAGGAGAAGACUGCGGGUUCGACUCCCGUACGGAACG, 0.647. To GUUCCGUUGGCGUGAUGGUAACGCGUCUCCCUCCUAAGGAAAAGACAGCGGGUUCGAGUCCCGUACGGAACG belongs 0.591; to GUUCCCUUCGCGUAAUGGUAACGCGUCUCCCUCCUAAGGAGAAGACUGCGGGUCCGAGUCCCGUACGGAACG, 0.603. To GUUCCGUUAGCGUAAUGGUAACGCGUCUCCCUCCUAAGGAGAAGACUGCGGGCUCGAGUCCCGUACGGAACG belongs 0.77. On to GUUCUGUUGGCGUAAUGGUAACCCGUCUCCCUCCUAAGGAGAAGACUGCGGGUUCGAGUCCCGUACGGCACG, for which the yeast fitness was at most 0.5.

GUUCCGUUGGCGUAAUGGUAACGCGUCUCCCUCCUAUGGAGAAGGCUGCGGGUUCGAGUCCCGUACGGAACG: the yeast fitness came out at 0.777.

GUUCCGUUGGCGUAAUGGUAAAGCGUCUCCCUCCUCAGGAGAAGACUGCGGGUUGGAGUCACGUACGGAACG: the yeast fitness amounted to 0.611. In the case of GUUGCGUUCGCGUAAUGGUAAAGCGUCUCCCUCCUAAGGAGAAGACUGCGGGUUCGAGUCCCGUACGGACCG, the yeast fitness was at most 0.5. For GUUCUGUUGGCGUAAUGGUAACGCGUCUCCCUCCUAAGAAGAAGACUGCGGGUUCGAGUCCCGUACGGCACG, the yeast fitness came out at 0.647.

For the variant GUUUCGUUGACGUAAUGGUAACGUGUCUCCCUCCUAAGGAGAAGACUGCGGGUUCGAGUCCCGUACGGAACG, the yeast fitness stood at 0.98. The figure for GAUCCGUUGGCGUAAUGGUAACGCGUCUCCCUCCUAAGGAGAAGACUGGGGGUUCGAGUCCCGUACGGAACG is 0.812.

Regarding GUUCCGUUGGCGUAAUGGUAACGCGUCUCCCUCCUAAGGAGAAGACUGCGGGUACGAGUCCCGUACAGAACG, the yeast fitness amounted to 0.656. To GUUCCGUUGGCGUAAUGGUAACGCGUCUCCGUCCUAAGGAGAAGACUGCGGAUUCGAGUCCCGUACGGAACG belongs 0.755. To GUUCCGUUGGCGUAAUGGUAACGCGUCUCCCUCUUAAGGAGAAGCCUGCGGGUUCGAGUCCCGUACUGCCCG belongs at most 0.5; to GUUCCGGUGGCGUAAUGGUAACGCGUAUCCCUCCUAAGGUGAAGACUGCGGGUUCGAGUCCCGUACGGAACG, at most 0.5; to GUUCCGUUGGCGUAAUGGUAACGCGUCUCCCUCCUAAGGAGAAGACUGCGGGCUCGAGUCCCGUCCGGAACG, 0.878. The figure for GUUCCGUUGGCGUAAUGGUAACGCGUCUGCCUCCGAAGGAGAAGACUGCGGGUUCGAGUCCUGUACGGUACG is at most 0.5. On to GUUCCGUUGCCGUAAUGGUAACGCGUCUCCCUCCUAAGGAGAAGACUGCGGGUUCGAGUACAGUACGGAACG, for which the yeast fitness worked out at 0.529. To GUUCAGUUGGCGUAAUGGUAACGCGUCUCCCUCCUAAGGAGAAGACUGUGGGUUCGAGUCCCGUCCGGAACG belongs 0.614. With GUUGCGUUGGCGUAACGGUAACGCGUCUCCUUCCUAAGGAGAAGACUGCGGGUUCGAGUCCCGUACGGAACG, the yeast fitness is 0.554.

Take GUUCCGAUGGCGUAAUGGUGACAUGUCUCCCUCCAAAGGAGAAGACUGCGGGUUCGAGUACCGUACGGCACG: the yeast fitness amounted to 0.548. The figure for GGUCCGUUGGCGUAAUGGUAACGCGUUUCCCUCCUAAGGAGAAGACUGCGGGUUCGAGUCCCGUACGUAACG is 0.589; for GUUCCGUUGGCGUAGUGGUAACGCGUCUCCCUCCUAAGGAGAAGACUGCGAGUUCGAGUCCCGUACGGAACG it is 0.668; for GAUCCGUUGGCGUAAUGGUAACGCGUCUCGCUCCUAUGGAGAAGACUGCGGGAUUGUGUCCCGUACGGAACG it is 0.574. The figure for GUCCCGUUGGCGUAAUGGUAACGCGUCUCCCUCCUAAGGAGAAGACUGCGGGUUCGAGUCCCGUCCGGAACG is 1; for GUUCCGUUGGCGUAAUGGUAACGCGUCUCCCUCCUAAGGAGAAGACUGCGGGUUUGAGUCCCGUGCGGAACG it is 0.623; for GUUCCGCUGGCGUAAUGGUAACGCGUAUCCCUCCUAAGGAGAAGACUGCGGGUUCGAGUCCCGUACGGUACG it is at most 0.5. To GUUCCGUUGGCGUAAUGGUAACGCGUCUCCCUCCUAAGGAGAGGACUGCGGGUUAGAGUCCCGUACGGUACG belongs 0.633; to GUCCCGUUGGCGUAAUGGUAACGCGUCUCCCUCCUAAGGAGAACACUGCGGGUUCGAGUCCCGUACGGAACG, 0.908. As for GUGCCGUUGGCGUAAUGGUAACGCGUCUCCCUCCUAAGGAGAAGACUGAGGGUUCGAGUCCCGUACGGAACG, the yeast fitness was 0.655. The figure for GUUCCGUUGGCGUAAUGGUAACGCGUCUCCAUCCUAAGGAGAAGACUGCGGGUUCGAGUCGCAUACGGAACG is at most 0.5; for GUUCCGUUGGCCUAAUGGUAACGCGUCUCGCUCCUAAGGAGUAGACUGCGGGUUCGAGUCCCGUACGGAACG it is at most 0.5; for GUUCCGUUGGCGUAAAGGUAACGCGUCUCCCUCCUAAGGAGAAGAAUGCGGGUUCGAGUCCCGUACGGUACG it is 0.715.

Take GUUCCGUUGACGAAAUGGUAACGUGUCUCCCUCCUAAGGAGAAGACUGCGGGUUCGAGUCCCGUCCGGAACG: the yeast fitness is at most 0.5. On to GUUCCGUUGGCGUAAUGGUAACGCGUCUCCCACCUAAGGAGAAGACUGCGGGUUCCAGUCCCGUACGGAACG, for which the yeast fitness turned out to be 0.594. The figure for GCUCCGUUGGCGUUAUGGUAUCGCGUCUCCCUCCUAAGGAGAAGACUGCGGGUUCGAGUCCCGUACGGAACG is 0.596. To GUUCCGUUGGCGUAAUGGUAACGCGUCUCCCUCCUAAGGAAAAGACUGCGGGUUCGUGUCCCGUACGGAACG belongs 0.759; to GUUCCGUUGGCGUAAUGGUAACGCGCGUCCCUCCUAAGGAGAAGACUGCGGGUUCGAGUCCCGUACGCAACG, at most 0.5; to GUUCCGUUGGCGUAAUGGUAACGCGUCUUCUUCCUAAGGAGAAGACUGCGGGUUCGAGUCCCGUACGGAGCG, 0.726.

The values above are taken from the RNAGym collection of RNA variant scans (doi:10.1126/science.aae0568).
